The values below come from ChEMBL document CHEMBL3272032, “Antifolate studies. Activities of 40 potential antimalarial compounds against sensitive and chlorguanide triazine resistant strains of folate-requiring bacteria and Escherichia coli” (J Med Chem, 1977).

Experiment [1] deals with Enterococcus faecium. The experiment in a line: Antibacterial activity against chlorguanide triazine-resistant Streptococcus faecium ATCC 8043 assessed as reduction in growth in presence of 0.002 ug/ml folic acid. The experiment is classed as functional, organism-based. The gist of the method: (§1)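 Folate-requiring strains grown in medium with folic acid, 0.002 µg/ml for S. faecium and 0.001 µg/ml for L. casei; P. cerevisiae given folinic acid, 0.001 µg/ml. Resistant substrains came from serial transfer in rising chlorguanide triazine, and the most resistant were used. Compounds tested up to 1000 µg/ml, or 100 µg/ml when supply was limited. Growth read as Klett turbidity; IC50 is the µM concentration giving 50% growth inhibition.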

Experiment [2] has as its system Lacticaseibacillus casei. The experiment is described as follows: Antibacterial activity against sensitive Lactobacillus casei ATCC 7469 assessed as reduction in growth in presence of 0.001 ug/ml folic acid. The format is functional, organism-based. Put shortly:
(§2)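 Folate-requiring strains in the medium of the earlier assay method. Folic acid was 0.002 μg/ml for S. faecium and 0.001 μg/ml for L. casei. Turbidity read on a Klett-Summerson colorimeter. IC50 is the micromolar concentration reducing growth to 50% of control. Top concentration was 1000 μg/ml, or 100 μg/ml if supply was limited.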

In experiment [3] the test system is Lacticaseibacillus casei. The experiment in a line: Antibacterial activity against chlorguanide triazine-resistant Lactobacillus casei ATCC 7469 assessed as reduction in growth in presence of 0.001 ug/ml folic acid. The experiment is classed as functional, organism-based. Put shortly:
as §1

Experiment [4] concerns Pediococcus. The experiment in a line: Antibacterial activity against sensitive Pediococcus cerevisiae ATCC 808 assessed as reduction in growth in presence of 0.001 ug/ml folinic acid. The experiment is classed as functional. Put shortly: (§3)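 P. cerevisiae grown with folinic acid at 0.001 μg/ml in the earlier-described medium. Turbidity read on a Klett-Summerson colorimeter. IC50 is the micromolar concentration reducing growth to 50% of control. Top concentration was 1000 μg/ml, or 100 μg/ml when supply was limited.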

The subject of experiment [5] is Pediococcus. The experiment in a line: Antibacterial activity against chlorguanide triazine-resistant Pediococcus cerevisiae ATCC 808 assessed as reduction in growth in presence of 0.001 ug/ml folinic acid. The experiment is classed as functional. The gist of the method: as §1
Experiment [6] concerns Escherichia coli. The experiment is described as follows: Antibacterial activity against sensitive Escherichia coli ATCC 10536 assessed as reduction in growth in presence of p-aminobenzoic acid. The experiment is classed as functional, organism-based. Put shortly:
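Reversal test. Drug inhibition was challenged with PABA in Sahyun et al. medium plus 0.6% acid-hydrolyzed casein. Growth read as turbidity on a Klett-Summerson colorimeter. Scored as reversal or nonreversal of the drug inhibition.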

Experiment [7] has as its system Plasmodium berghei. The experiment in a line: Antimalarial activity against Plasmodium berghei infected in sc dosed mouse assessed as active dose required to increase of 100% in mean survival time. The format is functional. As to conditions: read-out: MED. The gist of the method:
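Mice received a standard blood-induced P. berghei inoculum and were then treated with one subcutaneous dose of compound suspended in peanut oil. The minimum active dose is the lowest dose that raised mean survival time by 100%.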

The subject of experiment [8] is Plasmodium berghei. The experiment in a line: Antimalarial activity against Plasmodium berghei infected in sc dosed mouse assessed as dose required to survivors for period of 60 days. The format is functional. The gist of the method: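 Mice infected with a blood-induced P. berghei inoculum were given one subcutaneous dose in peanut oil. Survivors at 60 days counted as cured. The minimum curative dose is the lowest dose that cured any mouse.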

Experiment [9] relates to Enterococcus faecium. The experiment in a line: Antibacterial activity against sensitive Streptococcus faecium ATCC 8043 assessed as reduction in growth. The experiment is classed as functional, organism-based. The gist of the method: as §1
In experiment [10] the test system is Enterococcus faecium. The experiment is described as follows: Antibacterial activity against chlorguanide triazine-resistant Streptococcus faecium ATCC 8043 assessed as reduction in growth. The experiment is classed as functional, organism-based. Put shortly:
as §1

Experiment [11] deals with Enterococcus faecium. The experiment in a line: Fold increase in resistance, ratio of IC50 for chlorguanide triazine-resistant Streptococcus faecium ATCC 8043 to IC50 for sensitive Streptococcus faecium ATCC 8043. The format is functional. The gist of the method: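 Resistant S. faecium substrain raised by serial transfer in increasing chlorguanide triazine. IC50 (µM, 50% growth inhibition by turbidity) was found for resistant and parent strains in folic acid (0.002 µg/ml) medium. Fold increase taken as IC50 resistant / IC50 sensitive.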

The subject of experiment [12] is Lacticaseibacillus casei. The experiment is described as follows: Antibacterial activity against sensitive Lactobacillus casei ATCC 7469 assessed as reduction. The experiment is classed as functional, organism-based. Put shortly: as §1
The subject of experiment [13] is Lacticaseibacillus casei. The experiment is described as follows: Antibacterial activity against chlorguanide triazine-resistant Lactobacillus casei ATCC 7469 assessed as reduction in growth. The experiment is classed as functional, organism-based. Put shortly:
as §1

The subject of experiment [14] is Lacticaseibacillus casei. The experiment in a line: Fold increase in resistance, ratio of IC50 for chlorguanide triazine-resistant Lactobacillus casei ATCC 7469 to IC50 for sensitive Lactobacillus casei ATCC 7469. The experiment is classed as functional. Put shortly: (§4)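 Resistant substrains were made by serial transfer in rising concentrations of cycloguanil, and the most resistant isolate of each organism was used. Both strains were assayed turbidimetrically under identical conditions. FIR = IC50 of the resistant strain divided by IC50 of the sensitive parent.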

Experiment [15] in a line: Antibacterial activity against sensitive Pediococcus cerevisiae ATCC 808 assessed as reduction. The experiment is classed as functional. Put shortly: as §3
A short description of experiment [16]: Antibacterial activity against chlorguanide triazine-resistant Pediococcus cerevisiae ATCC 808 assessed as reduction in growth. The format is functional. The gist of the method: as §1
Experiment [17] concerns Pediococcus. The experiment in a line: Fold increase in resistance, ratio of IC50 for chlorguanide triazine-resistant Pediococcus cerevisiae ATCC 808 to IC50 for sensitive Pediococcus cerevisiae ATCC 808. The format is functional. The gist of the method:
as §4

Experiment [18] deals with Escherichia coli. The experiment is described as follows: Antibacterial activity against sensitive Escherichia coli ATCC 10536 assessed as reduction in growth. The format is functional, organism-based. Put shortly:
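Growth inhibition in Sahyun et al. medium plus 0.6% acid-hydrolyzed casein. Growth read as turbidity on a Klett-Summerson photoelectric colorimeter. IC50 is the micromolar concentration giving 50% growth inhibition. Top concentration was 1000 μg/ml, or 100 μg/ml when compound was limited.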

For experiment [19], the system named is Enterococcus faecium. The experiment is described as follows: Antibacterial activity against sensitive Streptococcus faecium ATCC 8043 assessed as reduction in growth in presence of 0.002 ug/ml folic acid. The format is functional, organism-based. The gist of the method: as §2

Calls of active or inactive are those of the source. The rule behind the calls is not given here.

With `CCCCN(CCCC)CC(O)c1cc(-c2ccc(Cl)c(Cl)c2)nc2c(Cl)cc(Cl)cc12` (configuration not stated), the inhibition entry in the experiment with Enterococcus faecium [1], in the experiment on Lacticaseibacillus casei [2], in the experiment on Lacticaseibacillus casei [3], in the experiment with Pediococcus [4], in the experiment on Pediococcus [5] and in the experiment with Escherichia coli [6] was “Active” throughout. In addition, the inhibition result in the experiment on Enterococcus faecium [19] was “Active”. Moreover, the minimal effective dose with Plasmodium berghei [7] turned out to be 5 mg/kg. In addition, the MCD in the experiment with Plasmodium berghei [8] was determined as 20 mg/kg. Also, the IC50 in the experiment on Enterococcus faecium [9] worked out at 327000 nM; in the experiment with Enterococcus faecium [10], 572000 nM; in the experiment with Lacticaseibacillus casei [12], 170000 nM; in the experiment on Lacticaseibacillus casei [13], 250000 nM; in experiment [15], 290000 nM; in experiment [16], 354000 nM. Besides, in the experiment with Escherichia coli [18], the IC50 stood at 182 µM. For the same compound, the “Ratio IC50” value was found to be 2 in the experiment with Enterococcus faecium [11], 2 in the experiment on Lacticaseibacillus casei [14] and 1 with Pediococcus [17].

In the case of `CN(Cc1cnc2nc(N)nc(N)c2n1)c1ccc(C(=O)N[C@@H](CCC(=O)O)C(=O)O)cc1` [METHOTREXATE], the inhibition result in the experiment with Enterococcus faecium [1], in the experiment on Lacticaseibacillus casei [2], in the experiment with Lacticaseibacillus casei [3], in the experiment on Escherichia coli [6] and with Enterococcus faecium [19] was “Active” in each case. Besides, the inhibition entry with Pediococcus [4] and with Pediococcus [5] was “inactive” in each case. Further, the minimal effective dose with Plasmodium berghei [7] is above 640 mg/kg. The MCD with Plasmodium berghei [8] was above 640 mg/kg. Moreover, the IC50 amounted to 2 nM in the experiment on Enterococcus faecium [9]; 10 nM with Enterococcus faecium [10]; 0.06 nM in the experiment with Lacticaseibacillus casei [12]; 0.01 nM in the experiment on Lacticaseibacillus casei [13]; 400 nM in [15]; 1500 nM in experiment [16]. The IC50 in the experiment with Escherichia coli [18] was found to be 143 µM. Besides, the entries for the “Ratio IC50” value with Enterococcus faecium [11], in the experiment on Lacticaseibacillus casei [14] and in the experiment on Pediococcus [17] were 5, 0.17 and 4, respectively.

With `CC1(C)N=C(N)N=C(N)N1OCCCOc1cc(Cl)c(Cl)cc1Cl`, the inhibition entry in the experiment on Enterococcus faecium [1], with Lacticaseibacillus casei [2], in the experiment on Lacticaseibacillus casei [3], in the experiment on Pediococcus [4], with Pediococcus [5] and in the experiment on Enterococcus faecium [19] was “inactive” in each case. Further, the inhibition entry in the experiment with Escherichia coli [6] was “Active”. For the same compound, the minimal effective dose in the experiment on Plasmodium berghei [7] amounted to 20 mg/kg. The MCD in the experiment on Plasmodium berghei [8] amounted to 160 mg/kg. In addition, the concentration for half-maximal inhibition (IC50) with Enterococcus faecium [9] was 0.1 nM; in the experiment with Enterococcus faecium [10], 19 nM; in the experiment on Lacticaseibacillus casei [12], 21 nM; with Lacticaseibacillus casei [13], 400 nM; in experiment [15], 3 nM; in [16] it was 800 nM. In the experiment with Escherichia coli [18], the IC50 came to 1.7 µM. The “Ratio IC50” value turned out to be 190 in the experiment on Enterococcus faecium [11], 19 in the experiment on Lacticaseibacillus casei [14] and 267 in the experiment with Pediococcus [17].
